Measured values taken from ChEMBL document CHEMBL1123402, “Saturated analogues of poison ivy allergens. Synthesis of trans,trans- and cis,trans-3-alkyl-1,2-cyclohexanediols and sensitizing properties in allergic contact dermatitis” (1986).
“And” between values parts separate entries of the source, which are not always exact repeats. Identical values can stand only once.

Experiments:
Cavia porcellus [1] = species: Cavia porcellus; test: Ability to induce allergic contact dermatitis in guinea pig at 14 umol (5 injections) and expressed as average skin reaction; assay type: functional
Summary of the method: (§1)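 Sensitization by the FCAT method with five injections: the first sensitization was boosted by two injections of alkylcyclohexanediol in Freund complete adjuvant 1 week after the first test. Open epicutaneous challenge used the stated dose in ethanol, read at 48 h on a 0–3 erythema/swelling scale. Irritation thresholds were set on FCA-injected controls, with groups of eight per experiment.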

Cavia porcellus [2] = species: Cavia porcellus; test: Ability to induce allergic contact dermatitis in guinea pig at 14 umol (3 injections) and expressed as average skin reaction; assay type: functional
Summary of the method: (§2)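 Guinea pigs sensitized with the alkylcyclohexanediol in Freund complete adjuvant (3-injection schedule per curator). Elicitation by open epicutaneous test of the dose in ethanol. Read at 48 h on a scale: 0 none, 0.5 slight partial erythema, 1 erythema over the whole area, 2 erythema plus swelling, 3 swelling well beyond the area. FCA-treated control groups of eight animals.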

Cavia porcellus [3] = species: Cavia porcellus; test: Allergic contact dermatitis in guinea pig at 3.8 umol (3 injections) and expressed as number of animals reading with a test intensity of 0; assay type: functional; summary of the method: as §2
Cavia porcellus [4] = species: Cavia porcellus; test: (§3) Allergic contact dermatitis in guinea pig at 7.6 umol (5 injections) and expressed as number of animals reading with a test intensity of 1; assay type: functional; summary of the method: as §1
Cavia porcellus [5] = species: Cavia porcellus; test: Allergic contact dermatitis in guinea pig at 3.8 umol (3 injections) and expressed as number of animals reading with a test intensity of 0.5; assay type: functional; summary of the method: as §2
Cavia porcellus [6] = species: Cavia porcellus; test: Ability to induce allergic contact dermatitis in guinea pig at 7.6 umol (5 injections)of the compound and expressed as no. of positive animals out of 8; assay type: functional; summary of the method: as §1
Cavia porcellus [7] = species: Cavia porcellus; test: Allergic contact dermatitis in guinea pig at 14 umol (3 injections) and expressed as number of animals reading with a test intensity of 0; assay type: functional; summary of the method: as §2
Cavia porcellus [8] = species: Cavia porcellus; test: (§4) Ability to induce allergic contact dermatitis in guinea pig at 7.6 umol (5 injections) and expressed as average skin reaction; assay type: functional; summary of the method: as §1
Cavia porcellus [9] = species: Cavia porcellus; test: as §4; assay type: functional; summary of the method: as §1; remark: listed apart in the source
Cavia porcellus [10] = species: Cavia porcellus; test: Ability to induce allergic contact dermatitis in guinea pig at 3.8 umol (5 injections)of the compound and expressed as no. of positive animals out of 8; assay type: functional; summary of the method: as §1
Cavia porcellus [11] = species: Cavia porcellus; test: Allergic contact dermatitis in guinea pig at 14 umol (5 injections) and expressed as number of animals reading with a test intensity of 0.5; assay type: functional; summary of the method: as §1
Cavia porcellus [12] = species: Cavia porcellus; test: Allergic contact dermatitis in guinea pig at 14 umol (3 injections) and expressed as number of animals reading with a test intensity of 0.5; assay type: functional; summary of the method: as §2
Cavia porcellus [13] = species: Cavia porcellus; test: Ability to induce allergic contact dermatitis in guinea pig at 3.8 umol (3 injections) and expressed as average skin reaction; assay type: functional; summary of the method: as §2
Cavia porcellus [14] = species: Cavia porcellus; test: Ability to induce allergic contact dermatitis in guinea pig at 3.8 umol (5 injections) and expressed as average skin reaction; assay type: functional; summary of the method: as §1
Cavia porcellus [15] = species: Cavia porcellus; test: Allergic contact dermatitis in guinea pig at 3.8 umol (5 injections) and expressed as number of animals reading with a test intensity of 2; assay type: functional; summary of the method: as §1
Cavia porcellus [16] = species: Cavia porcellus; test: Allergic contact dermatitis in guinea pig at 14 umol (3 injections) and expressed as number of animals reading with a test intensity of 2; assay type: functional; summary of the method: as §2
Cavia porcellus [17] = species: Cavia porcellus; test: Allergic contact dermatitis in guinea pig at 14 umol (3 injections) and expressed as number of animals reading with a test intensity of 1; assay type: functional; summary of the method: as §2
Cavia porcellus [18] = species: Cavia porcellus; test: Ability to induce allergic contact dermatitis in guinea pig at 14 umol (3 injections)of the compound and expressed as no. of positive animals out of 8; assay type: functional; summary of the method: as §2
Cavia porcellus [19] = species: Cavia porcellus; test: Allergic contact dermatitis in guinea pig at 3.8 umol (3 injections) and expressed as number of animals reading with a test intensity of 1; assay type: functional; summary of the method: as §2
Cavia porcellus [20] = species: Cavia porcellus; test: Allergic contact dermatitis in guinea pig at 3.8 umol (5 injections) and expressed as number of animals reading with a test intensity of 0.5; assay type: functional; summary of the method: as §1
Cavia porcellus [21] = species: Cavia porcellus; test: Allergic contact dermatitis in guinea pig at 14 umol (5 injections) and expressed as number of animals reading with a test intensity of 2; assay type: functional; summary of the method: as §1
Cavia porcellus [22] = species: Cavia porcellus; test: Ability to induce allergic contact dermatitis in guinea pig at 3.8 umol (3 injections)of the compound and expressed as no. of positive animals out of 8
Cavia porcellus [23] = species: Cavia porcellus; test: Ability to induce allergic contact dermatitis in guinea pig at 14 umol (5 injections)of the compound and expressed as no. of positive animals out of 8; assay type: functional; summary of the method: as §1
Cavia porcellus [24] = species: Cavia porcellus; test: Allergic contact dermatitis in guinea pig at 7.6 umol (5 injections) and expressed as number of animals reading with a test intensity of 0; assay type: functional; summary of the method: as §1
Cavia porcellus [25] = species: Cavia porcellus; test: as §3; assay type: functional; summary of the method: as §1; remark: listed apart in the source
Cavia porcellus [26] = species: Cavia porcellus; test: Allergic contact dermatitis in guinea pig at 14 umol (5 injections) and expressed as number of animals reading with a test intensity of 0; assay type: functional; summary of the method: as §1
Cavia porcellus [27] = species: Cavia porcellus; test: Allergic contact dermatitis in guinea pig at 7.6 umol (5 injections) and expressed as number of animals reading with a test intensity of 2; assay type: functional; summary of the method: as §1
Cavia porcellus [28] = species: Cavia porcellus; test: Allergic contact dermatitis in guinea pig at 3.8 umol (5 injections) and expressed as number of animals reading with a test intensity of 0; assay type: functional; summary of the method: as §1
Cavia porcellus [29] = species: Cavia porcellus; test: Allergic contact dermatitis in guinea pig at 14 umol (5 injections) and expressed as number of animals reading with a test intensity of 1; assay type: functional; summary of the method: as §1
Cavia porcellus [30] = species: Cavia porcellus; test: Allergic contact dermatitis in guinea pig at 3.8 umol (3 injections) and expressed as number of animals reading with a test intensity of 2; assay type: functional; summary of the method: as §2
Cavia porcellus [31] = species: Cavia porcellus; test: Allergic contact dermatitis in guinea pig at 3.8 umol (5 injections) and expressed as number of animals reading with a test intensity of 1; assay type: functional; summary of the method: as §1
Cavia porcellus [32] = species: Cavia porcellus; test: Allergic contact dermatitis in guinea pig at 7.6 umol (3 injections) and expressed as number of animals reading with a test intensity of 0; assay type: functional; summary of the method: as §2
Cavia porcellus [33] = species: Cavia porcellus; test: Ability to induce allergic contact dermatitis in guinea pig at 7.6 umol (3 injections) and expressed as average skin reaction; assay type: functional; summary of the method: as §2
Cavia porcellus [34] = species: Cavia porcellus; test: Ability to induce allergic contact dermatitis in guinea pig at 7.6 umol (3 injections)of the compound and expressed as no. of positive animals out of 16; assay type: functional; summary of the method: as §2
Cavia porcellus [35] = species: Cavia porcellus; test: Allergic contact dermatitis in guinea pig at 7.6 umol (3 injections) and expressed as number of animals reading with a test intensity of 0.5; assay type: functional; summary of the method: as §2
Cavia porcellus [36] = species: Cavia porcellus; test: Ability to induce allergic contact dermatitis in guinea pig at 3.8 umol (5 injections)of the compound and expressed as no. of positive animals out of 16; assay type: functional
Cavia porcellus [37] = species: Cavia porcellus; test: Ability to induce allergic contact dermatitis in guinea pig at 7.6 umol (5 injections)of the compound and expressed as no. of positive animals out of 16; assay type: functional
Cavia porcellus [38] = species: Cavia porcellus; test: Ability to induce allergic contact dermatitis in guinea pig at 3.8 umol (3 injections)of the compound and expressed as no. of positive animals out of 16; assay type: functional; summary of the method: as §2
Cavia porcellus [39] = species: Cavia porcellus; test: Allergic contact dermatitis in guinea pig at 7.6 umol (5 injections) and expressed as number of animals reading with a test intensity of 0.5; assay type: functional; summary of the method: as §1
Cavia porcellus [40] = species: Cavia porcellus; test: Allergic contact dermatitis in guinea pig at 7.6 umol (3 injections) and expressed as number of animals reading with a test intensity of 1; assay type: functional; summary of the method: as §2
Cavia porcellus [41] = species: Cavia porcellus; test: Allergic contact dermatitis in guinea pig at 7.6 umol (3 injections) and expressed as number of animals reading with a test intensity of 2; assay type: functional; summary of the method: as §2
Cavia porcellus [42] = species: Cavia porcellus; test: Ability to induce allergic contact dermatitis in guinea pig at 7.6 umol (3 injections)of the compound and expressed as no. of positive animals out of 8; assay type: functional; summary of the method: as §2
Cavia porcellus [43] = species: Cavia porcellus; test: Ability to induce allergic contact dermatitis in guinea pig at 3.8 umol (5 injections) and expressed as no. of positive animals out of 8; assay type: functional; summary of the method: as §1
Cavia porcellus [44] = species: Cavia porcellus; test: Ability to induce allergic contact dermatitis in guinea pig at 3.8 umol (3 injections)of the compound and expressed as no. of positive animals out of 8; assay type: functional; summary of the method: as §2

| Structure (SMILES) | No. of animals (Cavia porcellus [3]) | No. of animals (Cavia porcellus [5]) | Average skin reaction (Cavia porcellus [13]) | Average skin reaction (Cavia porcellus [14]) | No. of animals (Cavia porcellus [15]) | No. of animals (Cavia porcellus [19]) | No. of animals (Cavia porcellus [20]) | No. of animals (Cavia porcellus [27]) | No. of animals (Cavia porcellus [28]) | No. of animals (Cavia porcellus [30]) | No. of animals (Cavia porcellus [31]) | No. of animals (Cavia porcellus [32]) | Average skin reaction (Cavia porcellus [33]) | No. of animals (Cavia porcellus [35]) | No. of animals (Cavia porcellus [39]) | No. of animals (Cavia porcellus [40]) | further results |
| --- | --- | --- | --- | --- | --- | --- | --- | --- | --- | --- | --- | --- | --- | --- | --- | --- | --- |
| CCCCCCCCCC[C@H]1CCC[C@@H](O)[C@@H]1O | 4 | 3 | 0.3 | 0.5 | 0 | 1 | 4 | 0 | 2 | 0 | 2 | – | – | – | – | – | Average skin reaction (Cavia porcellus [1]): 0.9; Average skin reaction (Cavia porcellus [2]): 0.9; No. of animals (Cavia porcellus [4]): 1; No. of positive animals (Cavia porcellus [6]): 6 and 7; No. of animals (Cavia porcellus [7]): 2; Average skin reaction (Cavia porcellus [8]): 0.5; Average skin reaction (Cavia porcellus [9]): 0.7; No. of positive animals (Cavia porcellus [10]): 6; No. of animals (Cavia porcellus [11]): 3; No. of animals (Cavia porcellus [12]): 2; No. of animals (Cavia porcellus [16]): 2; No. of animals (Cavia porcellus [17]): 2; No. of positive animals (Cavia porcellus [18]): 6; No. of animals (Cavia porcellus [21]): 2; No. of positive animals (Cavia porcellus [22]): 4; No. of positive animals (Cavia porcellus [23]): 7; No. of animals (Cavia porcellus [24]): 2 and 1; No. of animals (Cavia porcellus [25]): 5; No. of animals (Cavia porcellus [26]): 1; No. of animals (Cavia porcellus [29]): 2 |
| CCCCCCCCCCCCCCC[C@H]1CCC[C@@H](O)[C@@H]1O | 4 | 8 | 0.5 | 0.8 | 1 | 4 | 4 | 0 | 2 | 0 | 9 | 2 | 0.8 | 2 | 2 and 1 | 12 | No. of positive animals (Cavia porcellus [34]): 14; No. of positive animals (Cavia porcellus [36]): 14; No. of positive animals (Cavia porcellus [37]): 15; No. of positive animals (Cavia porcellus [38]): 12 |
| CCCCCCCCCCCCCCC[C@H]1CCC[C@H](O)[C@@H]1O | 3 | 5 | 0.3 | 0.5 | 0 | 0 | 4 | 0 | 2 | 0 | 2 | 1 | 0.5 | 6 | 2 and 1 | 1 | No. of animals (Cavia porcellus [41]): 0; No. of positive animals (Cavia porcellus [42]): 7; No. of positive animals (Cavia porcellus [43]): 6; No. of positive animals (Cavia porcellus [44]): 5 |
